# Reference: ChEMBL document CHEMBL1134485, “Diguanidino and "reversed" diamidino 2,5-diarylfurans as antimicrobial agents” (2001)
# How the values were obtained:
# Candida albicans [1] = experiment: In vitro minimum fungicidal concentration against Candida albicans.; type: functional
# Procedure, shortened: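 Yeast MFC: after broth macrodilution (RPMI 1640/MOPS pH 7.0, 0.5 × 10³ to 2.5 × 10³ CFU/mL, 35 °C, 48 h or 72 h for C. neoformans, drug 100 to 0.09 µg/mL), 100 µL from tubes with complete inhibition plated on Sabouraud agar; lowest concentration yielding three or fewer colonies recorded.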
# Candida albicans [2] = experiment: In vitro minimum inhibitory concentration against Candida albicans.; type: functional
# [3] = system: Mycobacterium tuberculosis; experiment: In vitro minimum inhibitory concentration required to inhibit Mycobacterium tuberculosis; type: functional
# Procedure, shortened: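 M. tuberculosis H37Rv grown in BACTEC 12B medium; fluorometric broth microdilution (Microplate Alamar Blue Assay). […] MIC = lowest concentration reducing relative fluorescence units by ≥90% relative to control culture. Testing done by TAACF.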
# Nucleic Acid [4] = system: Nucleic Acid
# Nucleic Acid [5] = system: Nucleic Acid; remark: listed apart in the source
# Aspergillus fumigatus [6] = experiment: In vitro minimum fungicidal concentration required to inhibit Aspergillus fumigatus(MFC); type: functional
# Procedure, shortened: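 Mould MFC: 100 µL aliquots from macrodilution tubes (RPMI 1640/MOPS pH 7.0, 0.5 × 10³ to 2.5 × 10³ CFU/mL conidial inoculum, 30 °C, 48-72 h, drug 100 to 0.09 µg/mL) showing complete growth inhibition plated on Sabouraud agar; MFC taken as lowest drug concentration giving three or fewer colonies.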
# Aspergillus fumigatus [7] = experiment: Antimicrobial activity against Aspergillus fumigatus (MIC); type: functional
Structure (SMILES),MFC (Candida albicans [1]),MIC (Candida albicans [2]),MIC [3],ΔTm (Nucleic Acid [4]),ΔTm (Nucleic Acid [5]),MFC (Aspergillus fumigatus [6]),MIC (Aspergillus fumigatus [7])
Cc1cc(NC(=N)c2ccccc2)ccc1-c1ccc(-c2ccc(NC(=N)c3ccccc3)cc2C)o1,6.25 µg/mL,3.12 µg/mL,3.13 µg/mL,24.9,7.8,–,–
Cc1cc(NC(=N)c2ccccn2)ccc1-c1ccc(-c2ccc(NC(=N)c3ccccn3)cc2C)o1,10 µg/mL,10 µg/mL,≤ 1 µg/mL,22.6,8.9,100 µg/mL,10 µg/mL
N=C(N)c1ccc(-c2ccc(-c3ccc(C(=N)N)cc3)o2)cc1 [FURAMIDINE],25 µg/mL,6.25 µg/mL,–,25,11.7,–,–
N=C(Nc1ccc(-c2ccc(-c3ccc(NC(=N)c4ccccn4)cc3Cl)o2)c(Cl)c1)c1ccccn1,> 100 µg/mL,100 µg/mL,8 µg/mL,5.2,0,–,> 100 µg/mL
CC(=N)Nc1ccc(-c2ccc(-c3ccc(NC(C)=N)cc3)o2)cc1,–,> 100 µg/mL,–,15.9,6,> 100 µg/mL,100 µg/mL
